The values that follow come from ChEMBL document CHEMBL4270646, “Novel antimalarial chloroquine- and primaquine-quinoxaline 1,4-di-N-oxide hybrids: Design, synthesis, Plasmodium life cycle stage profile, and preliminary toxicity studies” (Eur J Med Chem, 2018).

In data set [1] the test system is Mus musculus. The experiment in a line: Acute toxicity in BALB/c mouse assessed as effect on blood urea nitrogen level at 300 to 500 mg/kg, po administered as single dose measured at day 14. It is filed as organism-based. The note with it: in vivo.
Data set [2] is described as follows: Genotoxicity in Salmonella typhimurium TA1535 harboring pSK1002 assessed as bacterial survival at 0.001 to 0.063 mg/ml after 4 hrs in absence of Sprague-Dawley rat liver S9 fraction by SOS/umu assay relative to control. Format: toxicity, organism-based. The settings on record: salmonella enterica subsp. enterica serovar typhimurium; read-out: Survival. A digest of the protocol: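 Log-phase S. typhimurium TA1535/pSK1002 (OD600 0.15–0.4) exposed for 4 h at 37°C with shaking, with 10% rat S9 mix or PBS. Eleven twofold dilutions tested from 1 mg/mL final; DMSO as solvent control. A600 read. Survival expressed as % of negative-control A600.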

Data set [3] is described as follows: Selectivity index, ratio of CC50 for human HepG2 cells to IC50 for GFP-expressing Plasmodium berghei sporozoites. It is filed as toxicity. The settings on record: read-out: Ratio CC50/IC50. A digest of the protocol: (§1)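 Selectivity index = CC50 (matching cell) / IC50 (matching parasite). Cell–parasite pairs: HepG2-CD81 with P. yoelii, HepG2 with P. berghei, human hepatocytes with P. falciparum.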

Data set [4] has as its system Mus musculus. The experiment in a line: Acute toxicity in BALB/c mouse assessed as appearance of bright hair without erection at 300 to 500 mg/kg, po administered as single dose measured every day for 14 days. Format: organism-based. The note with it: in vivo, 336 h. A digest of the protocol:
(§2)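 Female BALB/c mice, 6-8 weeks old, 20-23 g, in groups of three. Single oral dose of 300 or 500 mg/kg; vehicle DMSO 100% given to controls. Mice watched for signs of toxicity for 4 h after dosing. Physical appearance, injury, pain and illness recorded daily for 14 days. Euthanasia in a CO2 chamber on day 14 or earlier if suffering.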

The test system of data set [5] is Mus musculus. The experiment in a line: Acute toxicity in BALB/c mouse assessed as appearance of normal coloured mucosa at 300 to 500 mg/kg, po administered as single dose measured every day for 14 days. Format: organism-based. The settings on record: in vivo, 336 h. A digest of the protocol:
as §2

Data set [6] relates to Plasmodium yoelii. Nature of the data set: Antiplasmodial activity against Plasmodium yoelii 17XNL sporozoites infected in BALB/c mouse assessed as parasite burden at 100 mg/kg, po measured at day 4 by […] (reference value: 0.06%). It is filed as functional. Summed up: (§3)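 BALB/c mice (6-8 weeks, 20-23 g), n=4 per hybrid group and n=5 per control. Dosed orally at 100 mg/kg (100 µL) on days -1, 0, +1 and +2. Vehicle was DMSO 100%; primaquine diphosphate given at 30 mg/kg daily. On day 0, 5 x 10^3 cryopreserved P. yoelii 17XNL sporozoites injected i.v. Parasitaemia read by Giemsa smear and SYBR Green flow cytometry. Groups compared by Kruskal-Wallis test.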
(In general: A flow cytometer gives signals particle by particle.)

Data set [7] in a line: Cytotoxicity against human HepG2 cells assessed as reduction in cell viability after 48 hrs by MTT assay. It is filed as cell-based. Summed up:
(§4)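 Cells seeded at 2 × 10^5 per well and allowed 24 h at 37°C, 5% CO2 to form a monolayer. Dilutions added in triplicate and incubated 48 h. MTT (2 mg/mL) then added for 4 h, followed by DMSO for 20 min at room temperature. Absorbance read at 550 nm; DMSO diluent and untreated cells served as negative controls. CC50 derived from the curve.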
(In general: Formazan colour is commonly taken as a measure of viable cells.)

For data set [8], the system named is Plasmodium yoelii. The experiment in a line: Antiplasmodial activity against Plasmodium yoelii 17XNL sporozoites infected in BALB/c mouse assessed as incident of decrease in peripheral blood parasite levels at 100 mg/kg, po measured at day 1 by […] relative to control. Format: functional. Also noted: scale not given: the % may be the effect or the level left. Summed up:
as §3

A short description of data set [9]: Genotoxicity in Salmonella typhimurium TA1535 harboring pSK1002 assessed as umu gene induction at 0.001 to 0.063 mg/ml after 4 hrs in presence of Sprague-Dawley rat liver S9 fraction by beta-galactosidase reporter gene assay relative to control. Format: toxicity, organism-based. The note with it: salmonella enterica subsp. enterica serovar typhimurium; read-out: FC. Summed up:
(§5)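 SOS/umu test, 4 h at 37°C, with S9 mix or PBS. Positive controls 4-NQO (2.5 µg/mL final, no S9) and 2-AA (0.0125 mg/mL final, with S9). Aliquots incubated with ONPG 0.9 mg/mL in B-buffer for 30 min at 28°C, then stopped with 1 M Na2CO3. Activity calculated as A420/A600. Induction factor is the ratio to the DMSO control; genotoxic if ≥2 at ≥80% survival.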
(In general: In a reporter assay the amount or activity of a reporter protein is the signal.)

Data set [10] has as its system Mus musculus. Nature of the data set: Acute toxicity in BALB/c mouse assessed as effect on creatinine level at 300 to 500 mg/kg, po administered as single dose measured at day 14. The settings on record: in vivo. Format: organism-based.
The subject of data set [11] is Mus musculus. Nature of the data set: Acute toxicity in BALB/c mouse assessed as behavioral changes at 300 mg/kg, po administered as single dose measured every day for 14 days. Format: organism-based. The settings on record: in vivo, 336 h. Summed up: as §2
Data set [12] deals with Plasmodium yoelii. The experiment in a line: Antiplasmodial activity against Plasmodium yoelii 17XNL sporozoites infected in BALB/c mouse assessed as pre-patent time period of parasitaemia at 100 mg/kg, po measured at day 4 by […]. Format: functional. Summed up: as §3
Data set [13] deals with Mus musculus. The experiment in a line: Acute toxicity in BALB/c mouse assessed as effect on total bilirubin level at 300 to 500 mg/kg, po administered as single dose measured at day 14. Format: organism-based. The note with it: in vivo.
The test system of data set [14] is Mus musculus. The experiment in a line: Acute toxicity in BALB/c mouse assessed as appearance of clear and bright eyes at 300 to 500 mg/kg, po administered as single dose measured every day for 14 days. Format: organism-based. The settings on record: in vivo, 336 h. A digest of the protocol: as §2
Data set [15] can be described thus: Genotoxicity in Salmonella typhimurium TA1535 harboring pSK1002 assessed as umu gene induction at 0.001 to 0.063 mg/ml after 4 hrs in absence of Sprague-Dawley rat liver S9 fraction by beta-galactosidase reporter gene assay relative to control. Format: toxicity, organism-based. The note with it: salmonella enterica subsp. enterica serovar typhimurium; read-out: FC. Summed up:
as §5

Data set [16] has as its system Mus musculus. Nature of the data set: Induction of alanine transferase level in BALB/c mouse at 300 to 500 mg/kg, po administered as single dose measured at day 14 (reference value: 34 to 78 U/L). It is filed as organism-based. The settings on record: in vivo. A digest of the protocol: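 BALB/c female mice (6-8 weeks, 20-23 g), groups of three, given one oral dose of 300 or 500 mg/kg; DMSO 100% vehicle for controls. Observed 4 h after dosing, then daily for 14 days. Euthanized on day 14 or on signs of suffering. Blood biochemistry, including alanine transferase, compared with the range in untreated mice.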

Data set [17] can be described thus: Selectivity index, ratio of CC50 for human HepG2 cells expressing CD81 to IC50 for GFP-expressing Plasmodium yoelii sporozoites. It is filed as toxicity. The note with it: read-out: Ratio CC50/IC50. A digest of the protocol: as §1
The test system of another data set is Plasmodium falciparum. The experiment in a line: Antiplasmodial activity against the multidrug-resistant Plasmodium falciparum […] infected in human red blood cells assessed as reduction in parasite growth after 48 hrs by Hoechst 33342 staining based flow cytometric analysis. It is filed as functional, organism-based. A digest of the protocol: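 Ring-stage cultures (>80% rings) at 1% parasitaemia in A+ human erythrocytes, 2% haematocrit. Medium RPMI 1640 with 10% A+ serum, 37°C, 5% CO2/5% O2. Compounds in DMSO at 1.56–100 µg/mL final, DMSO ≤1%. After 48 h, cells stained with Hoechst 33342 and 1×10^4 counted by flow cytometry. IC50 from logistic dose-response regression; three independent experiments in triplicate.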

The nature of data set [18]: Cytotoxicity against human primary hepatocytes assessed as reduction in cell viability after 48 hrs by MTT assay. It is filed as cell-based, Hepatocyte. A digest of the protocol:
as §4

For `COc1cc(NC(C)CCCNC(=O)c2c(C)[n+]([O-])c3ccccc3[n+]2[O-])c2ncccc2c1` (centres undefined), the Activity entry is “Non-Toxic” in the data set on Mus musculus [1]; “Non-Toxic” with Mus musculus [4]; “Non-Toxic” with Mus musculus [5]; 0% in the data set with Plasmodium yoelii [6]; 25% in the data set on Plasmodium yoelii [8]; “Non-Toxic” in the data set on Mus musculus [10]. Moreover, the Activity entry in the data set with Mus musculus [11] is reported as “Non-Toxic”; in the data set on Mus musculus [13], “Non-Toxic”; in the data set with Mus musculus [14], “Non-Toxic”; in the data set on Mus musculus [16] it was 82 U/L. Moreover, the viability at 4 h in data set [2] is greater than 80%. Moreover, the results for the selectivity ratio in [3] and in data set [17] were 7.59 and 153, respectively. Besides, the figures for the half-maximal cytotoxic concentration (CC50) at 48 h in data set [7] and in data set [18] were 39.5 µM and greater than 213 µM, respectively. Moreover, the fold induction at 4 h in data set [9] and in data set [15] was less than 2 in each case. Besides, in the data set with Plasmodium yoelii [12], the Time is 24 h. For the same compound, in the data set with Plasmodium falciparum, the concentration for half-maximal inhibition (IC50) (usually the concentration that gives 50% inhibition) turned out to be 68.2 µM.
